The values below come from ChEMBL document CHEMBL4513216, “Probing the Open Global Health Chemical Diversity Library for Multistage-Active Starting Points for Next-Generation Antimalarials” (ACS Infect Dis, 2020).

The data set can be described thus: Toxicity liver stage against HepG2, at 10uM. In kind it is cell-based. Also on record: test concentration 10 uM, cell line HepG2-A16-CD81EGFP. The settings on record: human, HepG2-A16-CD81EGFP cells; read-out: INHIBITION
The method in brief:
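Uninfected HepG2-A16-CD81EGFP cells, 3 × 10^3 per well, 1536-well, plated on prespotted compound at 10 μM final, parasite-free screening media added to match infected plates; puromycin 10 μM positive, DMSO 0.5% negative; run in parallel with 48 h PbLuc assay at 37 °C, 5% CO2; viability by CellTiter-Glo luminescence, normalized to controls.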

With `COc1ccccc1CN1CCC(Cc2cnc(CN(C)C)cn2)CC1`, the cytotoxicity at 10 µM is -6.45%.

As to `COc1ccccc1CN1CC[C@H]2[C@@H](C1)[C@H](c1ccsc1)CN2C(C)=O`, the cytotoxicity at 10 µM is -12.4%.

On to `O=C(Cc1ccc(F)cc1)NCCNCc1cccc(O)c1`, for which the cytotoxicity at 10 µM is -10.4%.

As for `CN(C)C(=O)N1CC[C@]2(O)CCN(C(=O)c3ccc(C#N)nc3)C[C@@H]2C1`, the cytotoxicity at 10 µM was -51%.

`Cc1cc(Cl)ccc1NCC(=O)Nc1cc(C(C)(C)C)no1`: the cytotoxicity at 10 µM stood at 0.521%.

On to `COCCCN1Cc2cccc(NC(=O)c3cc(F)cc(F)c3)c2C1`, for which the cytotoxicity at 10 µM stood at 2.28%.

Regarding `Cc1cc(=O)[nH]c(SCC(=O)N(C)CC2Cc3ccccc3CN2C)n1` (centres undefined), the cytotoxicity at 10 µM was -1.96%.

Regarding `Cc1nc2ccc(C(=O)N3C[C@@H](O)[C@H](N4CCN(C)CC4)C3)cc2[nH]1`, the cytotoxicity at 10 µM is -27.5%.

For the molecule `CC(CN1CCCC1=O)NC(=O)c1cc(=O)[nH]c2ccc(Cl)cc12` (centres undefined), the cytotoxicity at 10 µM was -7.14%.

As for `Cc1ccc(S(=O)(=O)N2CCC3(CC(C(=O)NCC4CC4)=NO3)C2)cc1` (centres undefined), the cytotoxicity at 10 µM worked out at 4.35%.

For `Cc1ncc2c(n1)CCCC2NC(=O)c1ccncc1` (centres undefined), the cytotoxicity at 10 µM was -19.4%.

Consider `CC(C)C[C@H](N)C(=O)N1CC2(CCNCC2)c2cc(Cl)ccc21`, for which the cytotoxicity at 10 µM is -8.34%.

For the molecule `COCC(=O)N1CCCC2(CCN(Cc3cccc(C)n3)C2=O)C1` (centres undefined), the cytotoxicity at 10 µM is -0.559%.

For the molecule `O=C(Nc1ccccc1OCC(F)F)N[C@@H]1C=C[C@H](CO)C1`, the cytotoxicity at 10 µM is -7.14%.

As for `Cc1ccc(C(=O)N(C)Cc2cc(C)on2)cn1`, the cytotoxicity at 10 µM is -3.05%.

For the molecule `COc1cc(CN2CCn3c(CO)nnc3C2)ccc1OC(C)C`, the cytotoxicity at 10 µM is -25.4%.

For `N#Cc1ccc(CNC(=O)NC2CCN(CC(F)(F)F)C2)cc1` (centres undefined), the cytotoxicity at 10 µM was 7.06%.

For the molecule `Cc1nn(C)c2cnn(Cc3ccc(C(=O)N4CCN(C)CC4)o3)c12`, the cytotoxicity at 10 µM worked out at 14.3%.

Regarding `CCc1ncc2c(n1)CN(CC(=O)N1CCc3sccc3C1)CC2`, the cytotoxicity at 10 µM was 4.83%.

In the case of `Cc1nn(C)c2ncc(S(=O)(=O)N3CCCC(C(N)=O)C3)cc12` (centres undefined), the cytotoxicity at 10 µM was 3.45%.

As to `CC(C)(CO)Nc1c(NCc2ccccn2)c(=O)c1=O`, the cytotoxicity at 10 µM is 0.122%.

Take `Cc1nnc(CN(Cc2cccc3c2OCO3)CC2CCCO2)n1C` (centres undefined): the cytotoxicity at 10 µM was 3.93%.

For `Cc1ccc(N2N=C(C(=O)N(C)Cc3ccco3)NCC2=O)cc1`, the cytotoxicity at 10 µM was 6.27%.

Regarding `CC1CCc2n[nH]c(C(=O)NCCc3ccco3)c2C1` (centres undefined), the cytotoxicity at 10 µM was -6.63%.

Turning to `O=C(c1cc[nH]n1)N1CCC(c2nccn2Cc2ccncc2)CC1`, the cytotoxicity at 10 µM was 0.216%.

Turning to `CN(C)C(=O)N1CCC(c2nc3ccc(-c4ccccc4)cn3n2)CC1`, the cytotoxicity at 10 µM is 5.9%.

With `Cc1nc2cc(=O)[nH]n2c(C)c1CC(=O)NC(C)C`, the cytotoxicity at 10 µM came to 11.3%.

For the molecule `Cc1cc(CNC(=O)N2CCN(C(C)c3cccnc3)CC2)c(C)o1` (centres undefined), the cytotoxicity at 10 µM was -8.54%.

On to `O=C1CC(c2ccncc2)C2(CCN(C(=O)c3cccc(F)c3)CC2)N1` (centres undefined), for which the cytotoxicity at 10 µM was -74.4%.

For `CS(=O)(=O)NC1CCN(C(=O)c2cc3ccccc3s2)C1` (centres undefined), the cytotoxicity at 10 µM was 6.65%.

Regarding `CC(C)CCN1Cc2c(C(=O)N3CCCC3)nn(C)c2C1`, the cytotoxicity at 10 µM was -0.173%.

`CN(CCc1ccccc1)C1CCCN(Cc2nccn2C)C1` (centres undefined): the cytotoxicity at 10 µM was -18.5%.

For `Cc1cccc(C(=O)N2C[C@@H]3C(CC(=O)N4CCCC4)[C@@H]3C2)n1` (some centres undefined), the cytotoxicity at 10 µM is 1.82%.

For `Cc1nc(C)c(C(=O)N2CCCc3c(F)ccc(F)c32)o1`, the cytotoxicity at 10 µM was 7.19%.

For `COCCN(CCC#N)Cn1cc(Cl)cn1`, the cytotoxicity at 10 µM turned out to be 4.68%.

With `CN(C(=O)Cn1nc(-c2ccccc2F)ccc1=O)C1CCS(=O)(=O)C1` (centres undefined), the cytotoxicity at 10 µM amounted to 2.21%.

For `CCOc1c(C(N)=O)cn(C)c1-c1nc2cc(NC(C)=O)ccc2n1C`, the cytotoxicity at 10 µM was -46.9%.

For `CCCN(CCC)c1nc(N)nc(-c2cc(Cl)ccc2OC)n1`, the cytotoxicity at 10 µM worked out at 7.43%.

Regarding `COCCn1ccc2cc(NC(=O)N(C)C(C)CSC)ccc21` (centres undefined), the cytotoxicity at 10 µM was determined as 0.08%.

Regarding `COc1cc(Cl)cc(CN2CCCC(N3CCCC3)C2)c1OC` (centres undefined), the cytotoxicity at 10 µM is -3.88%.

As to `O=C(Nc1ccc(F)c(F)c1)N1CCC2(CCC(=O)N(C3CC3)C2)CC1`, the cytotoxicity at 10 µM is -0.381%.

With `CCOc1cccc(C(C)NCc2ccc(OC)c(OC)c2OC)c1` (centres undefined), the cytotoxicity at 10 µM amounted to 29.4%.

With `CCOc1ccc(C(=O)CCC(=O)N(C)Cc2nc(C)c[nH]2)cc1C`, the cytotoxicity at 10 µM is -5.45%.

In the case of `COc1cc(CNCc2ccnc(N3CCCCC3)c2)cc(OC)c1`, the cytotoxicity at 10 µM is 28.9%.

Regarding `CCc1cc(NCCCNS(C)(=O)=O)nc(-c2ccncc2)n1`, the cytotoxicity at 10 µM is 3.62%.

Turning to `O=C(C1CCC1)N1CCC2(COCc3cnc(N4CCOCC4)nc32)C1` (centres undefined), the cytotoxicity at 10 µM is -11.8%.

In the case of `COc1ccccc1C1=NOC(CC2(C(=O)NC(C)C)CCOCC2)C1` (centres undefined), the cytotoxicity at 10 µM is -20.4%.

Regarding `O=C(c1ccco1)N1CCC(n2nc(-c3ccco3)ccc2=O)CC1`, the cytotoxicity at 10 µM is -20.5%.

In the case of `CCc1[nH]nc(NC(=O)c2ccc(Cl)cn2)c1C`, the cytotoxicity at 10 µM was -9.69%.

Consider `Cc1ccc2cc(C(=O)N3CCCCC3c3nc[nH]n3)ccc2n1` (centres undefined), for which the cytotoxicity at 10 µM is -5.92%.

For the molecule `Cc1cc(C(=O)N2C[C@@H]3OCCN(CCN4CCCC4)[C@@H]3C2)c(C)o1`, the cytotoxicity at 10 µM was -74.8%.

As to `Cc1ccc(C(=O)N2CCN(Cc3ccc(C#N)cc3)CC2)n1C`, the cytotoxicity at 10 µM was -9.65%.

In the case of `COCc1cncc2c1CCN(C(=O)c1ccoc1C)C2`, the cytotoxicity at 10 µM was -81.1%.

As for `c1ccc(OCCNc2ncnc3sc4c(c23)CCNC4)cc1`, the cytotoxicity at 10 µM was determined as 45.4%.

On to `CSc1ccc(C(CC(=O)O)NC(=O)c2cc(C)on2)cc1` (centres undefined), for which the cytotoxicity at 10 µM is -12.1%.

Turning to `Cc1nc[nH]c1CN1CCN(C(=O)CN2CCCC2)[C@H]2CS(=O)(=O)C[C@H]21`, the cytotoxicity at 10 µM is -7.21%.

In the case of `CN(C)c1cccc(C(=O)N2CCn3c(nnc3C3CC3)C2)c1`, the cytotoxicity at 10 µM stood at 0.7%.

With `COCCC1(CO)CCCN(C(=O)c2cccnc2O)C1` (centres undefined), the cytotoxicity at 10 µM is -50.7%.

Consider `c1cc(-c2ccn(CCN3CCCC3)n2)cc(-c2nccs2)c1`, for which the cytotoxicity at 10 µM is -8.96%.

Take `CC(C)N(C)C(=O)c1ccc(CNc2ncc(C#N)cc2Cl)cc1`: the cytotoxicity at 10 µM worked out at 15.9%.

Consider `CCN1CC2(CCC1=O)CCN(Cc1cscn1)CC2`, for which the cytotoxicity at 10 µM was 2.48%.

Turning to `CN(C)Cc1cnc2n1CCN(C(=O)Cc1ccsc1)CC2`, the cytotoxicity at 10 µM is -3.95%.

With `O=C(Cn1nc2c(cc1=O)CSCC2)N[C@@H](Cc1ccccc1)C(=O)O`, the cytotoxicity at 10 µM was -3.14%.

Take `CNc1nc(CNC(=O)Nc2cccc(COCCOC(C)C)c2)cs1`: the cytotoxicity at 10 µM turned out to be 8.77%.

Regarding `Cc1noc(C)c1CN1C[C@@H]2COC[C@@H](CC(=O)N3CCCO3)[C@@H]2C1`, the cytotoxicity at 10 µM is -68.3%.

As to `Cc1nccn1-c1ccc(CNS(=O)(=O)N2CCC(C)CC2)cn1`, the cytotoxicity at 10 µM came out at 1.28%.

`CC(C)(C)C(=O)NCCC(=O)NS(=O)(=O)c1cccc(C#N)c1`: the cytotoxicity at 10 µM came to 1.01%.

Take `Cc1nc(COC[C@H]2CC[C@H]3[C@H](CCN3c3ncccn3)O2)cs1`: the cytotoxicity at 10 µM is -71.2%.

In the case of `COc1cc(N2C[C@H]3OCC[C@H]3[C@H](C(=O)NC3CC3)C2)ncn1`, the cytotoxicity at 10 µM is -8.83%.

Turning to `O=C(CCSC1CCc2ccccc2NC1=O)NCCCO` (centres undefined), the cytotoxicity at 10 µM is -5.65%.

For the molecule `Cc1cnc(CNC(=O)[C@@]23CCO[C@@H]2CCN(C2CCCC2)C3)cn1`, the cytotoxicity at 10 µM was -110%.

With `Cc1ncc(CNC2CCc3nc(C(C)C)nn3C2)s1` (centres undefined), the cytotoxicity at 10 µM was 3.97%.

Regarding `CC(C)c1n[nH]c(C(=O)NC(C)c2ccncc2)c1Br` (centres undefined), the cytotoxicity at 10 µM is -5.85%.

As to `CCc1nsc(N2CCC3(CC2)OCCO3)n1`, the cytotoxicity at 10 µM is 2.24%.

`Cc1cccc(C(=O)Nc2c(C(=O)N(C)C)nn(C)c2C)c1`: the cytotoxicity at 10 µM is 7.58%.

Regarding `CN(Cc1csc(-c2cccs2)n1)C(=O)CCn1ccc(=O)[nH]c1=O`, the cytotoxicity at 10 µM worked out at 4.71%.

As for `CCOc1ccc(C(=O)NC2CCN(c3ncccn3)CC2)cc1C`, the cytotoxicity at 10 µM is -10.1%.

Turning to `Cc1cccc(-c2ncc(CNC(C)CO)cn2)c1` (centres undefined), the cytotoxicity at 10 µM came to 2.16%.

For the molecule `COc1ccc(C2=NOC(CO)C2)cc1` (centres undefined), the cytotoxicity at 10 µM is 11.2%.

In the case of `CCC(CO)N(C/C(C)=C/c1ccco1)Cc1ccccn1` (centres undefined), the cytotoxicity at 10 µM was -2.46%.

As to `CS(=O)(=O)c1ccc(C(=O)N2CCCC(n3ccnc3)C2)cc1` (centres undefined), the cytotoxicity at 10 µM was -19.4%.

Regarding `CC(C)Cc1ncc2c(n1)CN(C(=O)c1ccc(Cn3ccnc3)o1)C2`, the cytotoxicity at 10 µM was 3.09%.

For `CN1CCOC(CNCc2nc(-c3cccnc3)no2)C1` (centres undefined), the cytotoxicity at 10 µM is -5.3%.

Turning to `CC(C)[C@@H]1CN(C(=O)NCCc2ccccc2)C[C@H]1NS(=O)(=O)N(C)C`, the cytotoxicity at 10 µM worked out at 3.08%.

As for `c1cnc(N2CCC(c3nccn3CC3CC3)CC2)nc1`, the cytotoxicity at 10 µM is -7.28%.

Turning to `O=c1[nH][nH]cc1-c1ccnc(NCCCN2CCOCC2)n1`, the cytotoxicity at 10 µM worked out at 3.27%.

Regarding `O=C(c1cccnc1)N1CCN2C[C@H](OCc3ccccc3)C[C@H]2C1`, the cytotoxicity at 10 µM is -75.2%.

Turning to `CC(C)Cc1noc(CN2CCN(CCO)CC2)n1`, the cytotoxicity at 10 µM is -1.22%.

In the case of `O=S(=O)(C1CC1)N1CCc2c(CN3CCOCC3)cncc2C1`, the cytotoxicity at 10 µM was -0.514%.

Regarding `CNC(=O)[C@@H]1[C@H]2CN(Cc3ccoc3)CCN2C[C@H]1c1ccccc1`, the cytotoxicity at 10 µM was 4.06%.

For `O=C(c1ccon1)N1CCc2ncnc(NCc3ccccn3)c2CC1`, the cytotoxicity at 10 µM was found to be 0.436%.

As to `Cc1cc(C)cc(C2(C(=O)NCC(C)CN3CCCC3=O)CC2)c1` (centres undefined), the cytotoxicity at 10 µM turned out to be 1.42%.

Take `O=C(CCO)N[C@H]1CN(CC2CCC2)C[C@@H]1c1ccccc1`: the cytotoxicity at 10 µM was -0.447%.

Consider `O=C(N1CCCC1)N1C[C@H]2CC[C@@]3(N=C(c4ccccc4)NC3=O)[C@H]2C1`, for which the cytotoxicity at 10 µM was 0.516%.
